According to ChEMBL document CHEMBL1641438, “In vitro efficacy of 7-benzylamino-1-isoquinolinamines against Plasmodium falciparum related to the efficacy of chalcones” (Bioorg Med Chem Lett, 2011):
Calls of active or inactive are those of the source. The rule behind the calls is not given here.

How the values were obtained:
Plasmodium falciparum [1] = assay: Antimalarial activity against multidrug-resistant Plasmodium falciparum TM91C235 assessed as inhibition of [3H]hypoxanthine uptake; type: functional, organism-based
Plasmodium falciparum [2] = assay: Resistance index, ratio of IC50 for Plasmodium falciparum multidrug-resistant TM91C235 to IC50 for mefloquine-resistant, chloroquine-sensitive Plasmodium falciparum D6; type: functional
Plasmodium falciparum [3] = assay: Antimalarial activity against chloroquine-resistant, mefloquine-sensitive Plasmodium falciparum W2 assessed as inhibition of [3H]hypoxanthine uptake; type: functional, organism-based
Plasmodium falciparum [4] = assay: Resistance index, ratio of IC50 for chloroquine-resistant, mefloquine-sensitive Plasmodium falciparum W2 to IC50 for mefloquine-resistant, chloroquine-sensitive Plasmodium falciparum D6; type: functional
Plasmodium falciparum [5] = assay: Antimalarial activity against mefloquine-resistant, chloroquine-sensitive Plasmodium falciparum D6 assessed as inhibition of [3H]hypoxanthine uptake; type: functional, organism-based
Plasmodium falciparum [6] = assay: Antimalarial activity against multidrug-resistant Plasmodium falciparum TM91C235 assessed as inhibition of [3H]hypoxanthine uptake in presence of 1 mM folinic acid; type: functional, organism-based
Method in brief: (§1)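 Folinic acid reversal assay, adapted from a folic acid reversal method and run in normal plasma, to rule out DHFR inhibition. Parasite growth inhibition (IC50) is measured with 1 mM folinic acid present and compared with the IC50 obtained without folinic acid.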

Plasmodium falciparum [7] = assay: Antimalarial activity against mefloquine-resistant, chloroquine-sensitive Plasmodium falciparum D6 assessed as inhibition of [3H]hypoxanthine uptake in presence of 1 mM folinic acid; type: functional, organism-based; method in brief: as §1

SMILES	IC50 (Plasmodium falciparum [1]) [nM]	Ratio IC50 (Plasmodium falciparum [2])	IC50 (Plasmodium falciparum [3]) [nM]	Ratio IC50 (Plasmodium falciparum [4])	IC50 (Plasmodium falciparum [5]) [nM]	Activity (Plasmodium falciparum [6])	Activity (Plasmodium falciparum [7])
Nc1nc(N)c2cc(NCc3cccc(Br)c3)ccc2n1	20.8	147	2.08	14.6	< 0.142		
Cl.Cl.Cl.Nc1nccc2ccc(NCc3ccc(Cl)cc3)cc12	205	2.78	417	5.67	73.6	Active	Active
Cl.Cl.Nc1nccc2ccc(NCc3cccc(Br)c3)cc12	142	1.38	421	4.09	103		
CCc1nc(N)nc(N)c1-c1ccc(Cl)cc1						inactive	inactive
Cl.Cl.Cl.Cl.Nc1nccc2ccc(NCc3ccc(Cl)c(Cl)c3)cc12	111	1.6	455	6.58	69.1		
CCN(CC)CCCC(C)Nc1ccnc2cc(Cl)ccc12 (configuration not stated)						Active	Active
Cl.Cl.Nc1nccc2ccc(NCc3ccccc3)cc12	486	2.29	1400	6.59	212		
OC(c1cc(C(F)(F)F)nc2c(C(F)(F)F)cccc12)C1CCCCN1 (configuration not stated) [MEFLOQUINE]	37.4	1.85		0.289	20.1		
Cl.Cl.Nc1nccc2ccc(NCc3cccc(C(F)(F)F)c3)cc12	71.9	1.44	260	5.2	50.1		
Cl.Cl.Cl.Nc1nccc2ccc(NCc3cccc(Cl)c3)cc12	158	2.44	359	5.55	64.8	Active	Active
